Assay results as given in ChEMBL document CHEMBL1140884, “Oligodeoxyribonucleotide-based antagonists for Toll-like receptors 7 and 9” (2009).
Active and inactive are the calls of the source. The calls are words filed in the database; no cut-off is given here.

Legend:
Type in all cases: functional, cell-based
[1] = target: T1, Toll-like receptor 9 (Mus musculus) (UniProt Q9EQU3); test: Agonist activity at mouse TLR9 expressed in HEK293 cells assessed as activation of NF-kappaB at 10 ug/mL by SEAP reporter gene assay
T1 sequence (whole entry): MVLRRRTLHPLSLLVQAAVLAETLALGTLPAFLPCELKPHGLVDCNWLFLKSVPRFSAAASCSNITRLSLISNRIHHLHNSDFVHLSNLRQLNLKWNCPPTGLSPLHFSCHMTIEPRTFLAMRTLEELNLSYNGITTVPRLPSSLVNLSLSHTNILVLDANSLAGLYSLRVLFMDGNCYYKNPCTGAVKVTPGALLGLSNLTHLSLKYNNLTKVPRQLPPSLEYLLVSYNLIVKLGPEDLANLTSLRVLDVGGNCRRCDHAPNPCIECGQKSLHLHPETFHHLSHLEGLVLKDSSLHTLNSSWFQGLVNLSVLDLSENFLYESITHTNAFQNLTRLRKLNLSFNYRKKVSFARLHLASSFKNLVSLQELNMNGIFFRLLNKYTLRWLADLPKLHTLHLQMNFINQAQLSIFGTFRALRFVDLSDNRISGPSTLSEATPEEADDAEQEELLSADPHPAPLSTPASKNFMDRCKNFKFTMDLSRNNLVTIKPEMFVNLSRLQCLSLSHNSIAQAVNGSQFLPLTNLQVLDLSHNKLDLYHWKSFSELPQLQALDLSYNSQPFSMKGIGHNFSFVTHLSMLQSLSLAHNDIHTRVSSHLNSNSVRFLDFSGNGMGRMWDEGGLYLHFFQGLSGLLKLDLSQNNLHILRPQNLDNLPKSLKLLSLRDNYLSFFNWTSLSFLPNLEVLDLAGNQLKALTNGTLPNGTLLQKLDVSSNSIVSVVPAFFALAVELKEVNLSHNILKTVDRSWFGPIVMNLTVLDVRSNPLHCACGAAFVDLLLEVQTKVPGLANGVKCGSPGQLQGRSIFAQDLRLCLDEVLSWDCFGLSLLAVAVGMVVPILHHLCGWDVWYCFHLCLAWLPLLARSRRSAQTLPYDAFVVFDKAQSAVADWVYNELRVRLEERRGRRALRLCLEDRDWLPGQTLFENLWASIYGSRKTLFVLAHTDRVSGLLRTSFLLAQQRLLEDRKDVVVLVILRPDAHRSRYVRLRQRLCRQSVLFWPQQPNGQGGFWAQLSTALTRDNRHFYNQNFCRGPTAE
How it was run: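 HEK293 cells stably expressing mouse TLR9 were transiently transfected with a SEAP reporter for 6 h. Compounds were added at 10 µg/mL for 18 h. SEAP was read with Quanti-Blue substrate and expressed as fold change in NF-κB activity.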

[2] = target: T1, Toll-like receptor 9 (Mus musculus); test: Antagonist activity at mouse TLR9 expressed in HEK293 cells assessed as inhibition of 5'-CTATCTGACGTTCTCTGT-3'-induced NF-kappaB activation by SEAP reporter gene assay
How it was run: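 Mouse TLR9-HEK293 cells were transfected with a SEAP reporter for 6 h. They were then stimulated for 18 h with agonist (0.25 or 0.5 µg/mL) plus increasing antagonist concentrations or set agonist:antagonist ratios. Quanti-Blue read-out, reported as % NF-κB activity with agonist alone as 100%.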

[3] = target: T1, Toll-like receptor 9 (Mus musculus); test: Antagonist activity at TLR9 in mouse J774 cells assessed as inhibition of 5'-TCTGACRTTCT-X-TCTTRCAGTCT-3'-induced NF-kappaB activation pretreated for 1 hr
How it was run: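 J774 cells at 5×10^6 cells/well were preincubated with antagonist for 1 h. Agonist was then added: TLR9 agonist 1 µg/mL, an RNA-based TLR7/8 agonist, or LPS 100 ng/mL. Antagonist was used at 5–40 µg/mL or at the indicated agonist ratios. Nuclear extracts were taken 1 h after agonist and analysed by EMSA.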

[4] = target: T1, Toll-like receptor 9 (Mus musculus); test: Agonist activity at TLR9 in mouse J774 cells assessed as of NF-kappaB activation
How it was run: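 Murine J774 macrophages grown in DMEM with 10% FBS and plated at 5×10^6 cells/well. Nuclear extracts taken 1 h after agonist addition. NF-κB detected by EMSA on native polyacrylamide gels with autoradiography.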

SMILES: CO[C@@H]1[C@H](OP(=O)(S)OC[C@H]2O[C@@H](n3ccc(N)nc3=O)C[C@@H]2OP(=O)(S)OC[C@H]2O[C@@H](n3cc(C)c(=O)[nH]c3=O)C[C@@H]2OP(=O)(S)OC[C@H]2O[C@@H](n3ccc(N)nc3=O)C[C@@H]2OP(=O)(S)OC[C@H]2O[C@@H](n3cc(C)c(=O)[nH]c3=O)C[C@@H]2OP(=O)(S)OC[C@H]2O[C@@H](n3cnc4c(=O)[nH]c(N)nc43)C[C@@H]2OP(=O)(S)OC[C@H]2O[C@@H](n3cc(C)c(=O)[nH]c3=O)C[C@@H]2O)[C@@H](COP(=O)(S)O[C@H]2[C@@H](OC)[C@H](n3ccc(=O)[nH]c3=O)O[C@@H]2COP(=O)(S)O[C@H]2C[C@H](n3cnc4c(=O)[nH]c(N)nc43)O[C@@H]2COP(=O)(S)O[C@H]2C[C@H](n3ccc(N)nc3=O)O[C@@H]2COP(=O)(S)O[C@H]2C[C@H](n3cnc4c(N)ncnc43)O[C@@H]2COP(=O)(S)O[C@H]2C[C@H](n3cnc4c(=O)[nH]c(N)nc43)O[C@@H]2COP(=O)(S)O[C@H]2C[C@H](n3cc(C)c(=O)[nH]c3=O)O[C@@H]2COP(=O)(S)O[C@H]2C[C@H](n3ccc(N)nc3=O)O[C@@H]2COP(=O)(S)O[C@H]2C[C@H](n3cc(C)c(=O)[nH]c3=O)O[C@@H]2COP(=O)(S)O[C@H]2C[C@H](n3cnc4c(N)ncnc43)O[C@@H]2COP(=O)(S)O[C@H]2C[C@H](n3cc(C)c(=O)[nH]c3=O)O[C@@H]2COP(=O)(S)O[C@@H]2C[C@@H](n3ccc(N)nc3=O)O[C@H]2CO)O[C@H]1n1ccc(=O)[nH]c1=O (some centres not stated)
- Activity [1]: Active

SMILES: Cc1cn([C@H]2C[C@H](OP(=O)(S)OC[C@H]3O[C@@H](n4ccc(N)nc4=O)C[C@@H]3OP(=O)(S)OC[C@H]3O[C@@H](n4cc(C)c(=O)[nH]c4=O)C[C@@H]3OP(=O)(S)OC[C@H]3O[C@@H](n4cnc5c(=O)[nH]c(N)nc54)C[C@@H]3OP(=O)(S)OC[C@H]3O[C@@H](n4cc(C)c(=O)[nH]c4=O)C[C@@H]3O)[C@@H](COP(=O)(S)O[C@H]3C[C@H](n4ccc(N)nc4=O)O[C@@H]3COP(=O)(S)O[C@H]3C[C@H](n4cc(C)c(=O)[nH]c4=O)O[C@@H]3COP(=O)(S)O[C@H]3C[C@H](n4cc(C)c(=O)[nH]c4=O)O[C@@H]3COP(=O)(S)O[C@H]3C[C@H](n4cnc5c(=O)[nH]c(N)nc54)O[C@@H]3COP(=O)(S)O[C@H]3C[C@H](n4ccc(N)nc4=O)O[C@@H]3COP(=O)(S)O[C@H]3C[C@H](n4cc(C)c(=O)[nH]c4=O)O[C@@H]3COP(=O)(S)O[C@H]3C[C@H](n4cnc5c(=O)[nH]c(N)nc54)O[C@@H]3COP(=O)(S)O[C@H]3C[C@H](n4cc(C)c(=O)[nH]c4=O)O[C@@H]3COP(=O)(S)O[C@H]3C[C@H](n4ccc(N)nc4=O)O[C@@H]3COP(=O)(S)O[C@H]3C[C@H](n4cc(C)c(=O)[nH]c4=O)O[C@@H]3COP(=O)(S)O[C@H]3C[C@H](n4cnc5c(N)ncnc54)O[C@@H]3COP(=O)(S)O[C@H]3C[C@H](n4cc(C)c(=O)[nH]c4=O)O[C@@H]3COP(=O)(S)O[C@@H]3C[C@@H](n4ccc(N)nc4=O)O[C@H]3CO)O2)c(=O)[nH]c1=O (some centres not stated)
- Activity [1]: Active

SMILES: Cc1cn([C@@H]2O[C@H](COP(=O)(S)O[C@H]3C[C@H](n4ccc(N)nc4=O)O[C@@H]3COP(=O)(S)O[C@H]3C[C@H](n4cc(C)c(=O)[nH]c4=O)O[C@@H]3COP(=O)(S)O[C@H]3C[C@H](n4ccc(N)nc4=O)O[C@@H]3COP(=O)(S)O[C@H]3C[C@H](n4cc(C)c(=O)[nH]c4=O)O[C@@H]3COP(=O)(S)O[C@H]3C[C@H](n4cc(C)c(=O)[nH]c4=O)O[C@@H]3COP(=O)(S)O[C@H]3C[C@H](n4cnc5c(=O)[nH]c(N)nc54)O[C@@H]3COP(=O)(S)O[C@H]3C[C@H](n4ccc(N)nc4=O)O[C@@H]3COP(=O)(S)O[C@H]3C[C@H](n4cnc5c(N)ncnc54)O[C@@H]3COP(=O)(S)O[C@H]3C[C@H](n4cnc5c(=O)[nH]c(N)nc54)O[C@@H]3COP(=O)(S)O[C@H]3C[C@H](n4cc(C)c(=O)[nH]c4=O)O[C@@H]3COP(=O)(S)O[C@H]3C[C@H](n4ccc(N)nc4=O)O[C@@H]3COP(=O)(S)O[C@H]3C[C@H](n4cc(C)c(=O)[nH]c4=O)O[C@@H]3COP(=O)(S)O[C@H]3C[C@H](n4cnc5c(N)ncnc54)O[C@@H]3COP(=O)(S)O[C@H]3C[C@H](n4cc(C)c(=O)[nH]c4=O)O[C@@H]3COP(=O)(S)O[C@@H]3C[C@@H](n4ccc(N)nc4=O)O[C@H]3CO)[C@@H](OP(=O)(S)OC[C@H]3O[C@@H](n4cnc5c(=O)[nH]c(N)nc54)C[C@@H]3OP(=O)(S)OC[C@H]3O[C@@H](n4cc(C)c(=O)[nH]c4=O)C[C@@H]3O)[C@H]2O)c(=O)[nH]c1=O (some centres not stated)
- Activity [2]: inactive
- Activity [1]: Active

SMILES: CO[C@@H]1[C@H](OP(=O)(S)OC[C@H]2O[C@@H](n3ccc(N)nc3=O)C[C@@H]2OP(=O)(S)OC[C@H]2O[C@@H](n3ccc(N)nc3=O)C[C@@H]2OP(=O)(S)OC[C@H]2O[C@@H](n3cc(C)c(=O)[nH]c3=O)C[C@@H]2OP(=O)(S)OC[C@H]2O[C@@H](n3cc(C)c(=O)[nH]c3=O)C[C@@H]2OP(=O)(S)OC[C@H]2O[C@@H](n3ccc(N)nc3=O)C[C@@H]2OP(=O)(S)OC[C@H]2O[C@@H](n3cc(C)c(=O)[nH]c3=O)C[C@@H]2OP(=O)(S)OC[C@H]2O[C@@H](n3ccc(N)nc3=O)C[C@@H]2OP(=O)(S)OC[C@H]2O[C@@H](n3cc(C)c(=O)[nH]c3=O)C[C@@H]2OP(=O)(S)OC[C@H]2O[C@@H](n3cnc4c(=O)[nH]c(N)nc43)C[C@@H]2OP(=O)(S)OC[C@H]2O[C@@H](n3cc(C)c(=O)[nH]c3=O)C[C@@H]2O)[C@@H](COP(=O)(S)O[C@H]2[C@@H](OC)[C@H](n3cnc4c(=O)[nH]c(N)nc43)O[C@@H]2COP(=O)(S)O[C@H]2C[C@H](n3cc(C)c(=O)[nH]c3=O)O[C@@H]2COP(=O)(S)O[C@H]2C[C@H](n3ccc(N)nc3=O)O[C@@H]2COP(=O)(S)O[C@H]2C[C@H](n3cc(C)c(=O)[nH]c3=O)O[C@@H]2COP(=O)(S)O[C@H]2C[C@H](n3cnc4c(N)ncnc43)O[C@@H]2COP(=O)(S)O[C@H]2C[C@H](n3cc(C)c(=O)[nH]c3=O)O[C@@H]2COP(=O)(S)O[C@@H]2C[C@@H](n3ccc(N)nc3=O)O[C@H]2CO)O[C@H]1n1cnc2c(N)ncnc21 (some centres not stated)
- Activity [3]: inactive
- Activity [4]: inactive
- Activity [1]: inactive
